In ChEMBL document CHEMBL1155236, “Identification of biphenyl-based hybrid molecules able to decrease the intracellular level of Bcl-2 protein in Bcl-2 overexpressing leukemia cells” (J Med Chem, 2009):
One block for each compound: values may come before it. Active and inactive are the calls of the source. The rule behind the calls is not given here.

Tests used:
[1] = tested on: K562; assay: Induction of apoptosis in human K562 cells assessed as morphological changes after 48 hrs by annexin V assay; format: functional, cell-based; settings: K562, 48 h, read-out: AC50
How it was run: (§1)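 HL60 or K562 cells treated for 48 h. Apoptosis scored by morphological assay and annexin V test. AC50 is the concentration inducing apoptosis in 50% of cells.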

[2] = tested on: K562; assay: Cell cycle arrest in human K562 cells by accumulation at G2/M phase at 30 uM after 24 hrs using propidium iodide staining by FACS; format: functional
How it was run: (§2)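 K562 cells treated for 24, 48 or 72 h. Cells stained with propidium iodide and cell-cycle phase distribution analysed by flow cytometry against untreated cells. The sub-G0–G1 peak was taken as apoptotic.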

[3] = Cytotoxicity against human lymphocytes after 48 hrs by trypan blue method; format: cell-based; settings: Lymphocyte, read-out: IC50
How it was run: (§3)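 Growth inhibition read by counting cells with an automatic cell counter after 48 h of compound exposure. IC50 is the concentration inhibiting 50% of cell growth.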

[4] = tested on: K562; assay: Cell cycle arrest in human K562 cells by accumulation at G1 phase at 30 uM after 24 hrs using propidium iodide staining by FACS; format: functional; how it was run: as §2
[5] = tested on: K562; assay: Cell cycle arrest in human K562 cells by accumulation at S phase at 30 uM after 48 hrs using propidium iodide staining by FACS; format: functional; how it was run: as §2
[6] = tested on: K562; assay: Antiproliferative activity against human K562 cells after 48 hrs by trypan blue method; format: functional, cell-based; settings: K562, 48 h; how it was run: as §3
[7] = tested on: HL-60; assay: Antiproliferative activity against human HL60 cells after 48 hrs by trypan blue method; format: functional, cell-based; settings: HL-60, 48 h; how it was run: as §3
[8] = tested on: K562; assay: Cell cycle arrest in human K562 cells by accumulation at sub-G1 (apoptotic) phase at 30 uM after 72 hrs using propidium iodide staining by FACS; format: functional; how it was run: as §2
[9] = tested on: K562; assay: Cell cycle arrest in human K562 cells by accumulation at G2/M phase at 30 uM after 48 hrs using propidium iodide staining by FACS; format: functional; how it was run: as §2
[10] = tested on: K562; assay: Induction of apoptosis in human K562 cells assessed as decrease in Bcl-2 expression at 30 uM after 24 hrs by flow cytometry; format: functional; set-up: scale not given: the % may be the effect or the level left
How it was run: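 K562 cells cultured 24 h with compound at 30 μM or without (control). Intracellular Bcl-2 read by flow cytometry after staining with FITC-conjugated anti-Bcl-2 monoclonal antibody. Treated histograms compared with control histograms.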

[11] = tested on: K562; assay: Cell cycle arrest in human K562 cells by accumulation at S phase at 30 uM after 72 hrs using propidium iodide staining by FACS; format: functional; how it was run: as §2
[12] = tested on: K562; assay: Cell cycle arrest in human K562 cells by accumulation at G2/M phase at 30 uM after 72 hrs using propidium iodide staining by FACS; format: functional; how it was run: as §2
[13] = tested on: HL-60; assay: Induction of apoptosis in human HL60 cells assessed as morphological changes after 48 hrs by annexin V assay; format: functional, cell-based; settings: HL-60, 48 h; how it was run: as §1
[14] = tested on: K562; assay: Cell cycle arrest in human K562 cells by accumulation at sub-G1 (apoptotic) phase at 30 uM after 24 hrs using propidium iodide staining by FACS; format: functional; how it was run: as §2
[15] = tested on: K562; assay: Cell cycle arrest in human K562 cells by accumulation at S phase at 30 uM after 24 hrs using propidium iodide staining by FACS; format: functional; how it was run: as §2
[16] = tested on: K562; assay: Cell cycle arrest in human K562 cells by accumulation at sub-G1 (apoptotic) phase at 30 uM after 48 hrs using propidium iodide staining by FACS; format: functional; how it was run: as §2
[17] = tested on: K562; assay: Cell cycle arrest in human K562 cells by accumulation at G1 phase at 30 uM after 72 hrs using propidium iodide staining by FACS; format: functional; how it was run: as §2
[18] = tested on: K562; assay: Cell cycle arrest in human K562 cells by accumulation at G1 phase at 30 uM after 48 hrs using propidium iodide staining by FACS; format: functional; how it was run: as §2
[19] = tested on: K562; assay: Induction of apoptosis in human K562 cells assessed as induction of cell differentiation marker CD11c expression at 10 uM after 120 hrs by flow cytometry; format: functional, cell-based
How it was run: (§4)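 HL60 or K562 cells exposed to 10 μM compound or no compound (control) for 120 h (5 days). Surface CD11c and CD61 read by flow cytometry with PE- or FITC-conjugated monoclonal antibodies. Treated cells compared with untreated cells.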

[20] = tested on: HL-60; assay: Induction of apoptosis in human HL60 cells assessed as induction of cell differentiation marker CD11c expression at 10 uM after 120 hrs by flow cytometry; format: functional, cell-based; how it was run: as §4
[21] = tested on: K562; assay: Induction of apoptosis in human K562 cells assessed as induction of cell differentiation marker CD61 expression at 10 uM after 120 hrs by flow cytometry; format: functional, cell-based; how it was run: as §4
[22] = tested on: HL-60; assay: Induction of apoptosis in human HL60 cells assessed as induction of cell differentiation marker CD61 expression at 10 uM after 120 hrs by flow cytometry; format: functional, cell-based; how it was run: as §4

SMILES: O=C1C[C@H](c2ccc(O)cc2)C2(C(=O)c3ccccc3C2=O)[C@H](c2ccccc2)C1
IC50 [6]: 25 µM
IC50 [7]: 23 µM

SMILES: CC1(C)OC(=O)C2(C(=O)O1)[C@@H](c1ccc(-c3ccc(-c4ccc(O)cc4)cc3)cc1)CC(=O)C[C@H]2c1ccccc1
AC50 [1]: > 100 µM
Activity [2]: 11%
IC50 [3]: 185 µM
Activity [19]: inactive
Activity [4]: 65%
Activity [20]: Active
Activity [5]: 22%
IC50 [6]: 8 µM
IC50 [7]: 16 µM
Activity [8]: 2%
Activity [9]: 6%
Activity [21]: inactive
Activity [10]: 4.9%
Activity [22]: Active
Activity [11]: 20%
Activity [12]: 8%
AC50 ([13]; read-out: AC50): 32 µM
Activity [14]: 2%
Activity [15]: 26%
Activity [16]: 2%
Activity [17]: 72%
Activity [18]: 72%

SMILES: CC1(C)OC(=O)C2(C(=O)O1)[C@@H](c1ccc(-c3ccc(CO)cc3)cc1)CC(=O)C[C@H]2c1ccccc1
IC50 [6]: 38 µM
IC50 [7]: 20 µM

SMILES: O=C1C[C@H](c2ncc[nH]2)C2(C(=O)c3ccccc3C2=O)[C@H](c2ncc[nH]2)C1
IC50 [6]: > 100 µM
IC50 [7]: > 100 µM

More lines, main results first:

IC50 [6]: 8 µM
IC50 [7]: 6 µM
SMILES: O=C1C[C@H](c2ccc(-c3ccc(O)cc3)cc2)C2(C(=O)c3ccccc3C2=O)[C@H](c2ccccc2)C1
AC50 [1]: 25 µM
Activity [2]: 17%
IC50 [3]: 215 µM
Activity [4]: 44%
Activity [5]: 61%
Activity [8]: 55%
Activity [9]: 4%
Activity [10]: 32.8%
Activity [11]: 61%
Activity [12]: 2%
AC50 ([13]; read-out: AC50): 11 µM
Activity [14]: 4%
Activity [15]: 39%
Activity [16]: 53%
Activity [17]: 34%
Activity [18]: 35%

IC50 [6]: > 80 µM
IC50 [7]: > 80 µM
SMILES: Oc1ccc(-c2cc(O)cc(O)c2)cc1
AC50 [1]: > 80 µM
AC50 [13]: > 80 µM

IC50 [6]: 73 µM
IC50 [7]: 28 µM
SMILES: O=C1C[C@H](c2ccc(O)cc2)C2(C(=O)c3ccccc3C2=O)[C@H](c2ccc(O)cc2)C1

IC50 [6]: > 80 µM
IC50 [7]: > 80 µM
SMILES: OCc1ccc(-c2cc(O)cc(O)c2)cc1
AC50 [1]: > 80 µM
AC50 ([13]; read-out: AC50): > 80 µM
